Reference: ChEMBL document CHEMBL4251588, “2-Alkoxycarbonyl-3-arylamino-5-substituted thiophenes as a novel class of antimicrotubule agents: Design, synthesis, cell growth and tubulin polymerization inhibition” (Eur J Med Chem, 2018)
Active and inactive are the calls of the source. The calls are words filed in the database; no cut-off is given here.

Tests used:
CCRF-CEM = assay: Antiproliferative activity against human CEM cells after 3 days by Coulter counter method; type: functional, cell-based; conditions: 72 h
How it was run: (§1)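 Cells suspended at 300,000–500,000 cells/mL; 100 μL suspension added to 100 μL of compound dilutions. Incubated at 37 °C for 2 days (L1210, FM3A), 3 days (CEM) or 4 days (HeLa), then counted by Coulter counter. IC50 is the concentration giving 50% inhibition of proliferation. Values are mean ± SD of two to three independent experiments.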

L1210 = assay: Antiproliferative activity against mouse L1210 cells after 2 days by Coulter counter method; type: functional, cell-based; conditions: L1210, 48 h; how it was run: as §1
HeLa [1] = assay: Antiproliferative activity against human HeLa cells after 4 days by Coulter counter method; type: functional, cell-based; conditions: 96 h; how it was run: as §1
FM3A = assay: Antiproliferative activity against mouse FM3A cells after 2 days by Coulter counter method; type: functional, cell-based; conditions: 48 h
How it was run: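 Cells suspended at 300,000–500,000 cells/mL; 100 μL suspension added to 100 μL of compound dilutions. Incubated at 37 °C for 2 days (L1210, FM3A), 3 days (CEM) or 4 days (HeLa), then counted by Coulter counter. Values are mean ± SD of two to three independent experiments.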

[2] = Inhibition of bovine brain tubulin polymerization in presence of GTP by spectrophotometric analysis; design: species or system Bos taurus
How it was run: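 0.4 mM GTP added, mixtures rewarmed to 30 °C in cuvettes and turbidity followed at 350 nm.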

Bos taurus = organism: Bos taurus; assay: Inhibition of [3H]colchicine binding to bovine brain tubulin at 5 uM relative to control
How it was run: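 Reaction mixtures held 1 μM tubulin, 5 μM [3H]colchicine and 5 μM test compound. Inhibition of radiolabelled colchicine binding was measured by a previously described method.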

HeLa [3] = assay: Induction of apoptosis in human HeLa cells at 125 to 500 nM after 24 to 48 hrs by annexin V-FITC/propidium iodide staining-based flow cytometric analysis; type: functional, cell-based
How it was run: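 Treated HeLa cells were harvested at 24 or 48 h and double-labeled with annexin-V-FITC, which marks exposed phosphatidylserine, and PI. Apoptotic fractions were measured by flow cytometry; mean ± SEM of three independent experiments.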

HeLa [4] = assay: Cell cycle arrest in human HeLa cells assessed as increase in cells at S phase at 500 nM after 24 hrs by propidium iodide staining-based flow cytometric analysis
PBL [5] = assay: Growth inhibition of human PHA-stimulated PBL after 72 hrs by MTT assay; type: cell-based
How it was run: (§2)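 Donor PBL isolated by density gradient, washed, held overnight at 1.0 × 10^6 cells/mL in RPMI-1640 with 10% FBS. Non-adherent cells reseeded at 5 × 10^5 cells/mL, with 2.5 μg/mL PHA (proliferating) or without it (resting), then given compound dilutions. MTT viability read after 72 h. GI50 is the concentration giving 50% growth reduction; mean ± SEM of two experiments.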

HeLa [6] = assay: Cell cycle arrest in human HeLa cells assessed as reduction of cells at G1 phase up to 500 uM after 24 hrs by propidium iodide staining-based flow cytometric analysis; type: functional; conditions: in the assay text read “500 nM” for “500 uM”
How it was run: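 5 × 10^5 HeLa cells exposed to graded compound levels for 24 h; harvested, fixed in ice-cold 70% ethanol, lysed in buffer containing RNase A and 0.1% Triton X-100, PI-stained, DNA content read by flow cytometry. Phase percentages are means ± SEM of two independent experiments.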

PBL [7] = assay: Growth inhibition of resting human PBL after 72 hrs by MTT assay; type: cell-based; how it was run: as §2
HeLa [8] = assay: Cell cycle arrest in human HeLa cells assessed as accumulation of cells at G2/M phase at 500 nM after 24 hrs by propidium iodide staining-based flow cytometric analysis
HeLa [9] = assay: Cell cycle arrest in human HeLa cells assessed as decrease in cyclin B1 expression after 48 hrs by Western blot analysis; type: functional, cell-based
How it was run: (§3)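 HeLa cells treated for 24 or 48 h at several concentrations, washed in ice-cold PBS, lysed on ice 30 min and spun at 15000 x g, 4 °C. 10 μg protein separated by SDS-PAGE, blotted, blocked in 3% BSA, probed overnight at 4 °C with primary antibodies, peroxidase secondary and ECL detection. Stripped membranes reprobed for β-actin as loading control.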

HeLa [10] = assay: Induction of ROS production in human HeLa cells at 250 nM after 12 to 24 hrs by H2DCFDA staining-based flow cytometric analysis; type: functional, cell-based
How it was run: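 HeLa cells treated for 6, 12, 24 or 48 h, then loaded with H2-DCFDA and ROS read by flow cytometry; mean ± SEM of three independent experiments.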

HeLa [11] = assay: Cell cycle arrest in human HeLa cells assessed as reduction in cdc25c expression at 100 nM after 24 hrs by Western blot analysis
HeLa [12] = assay: Induction of apoptosis in human HeLa cells assessed as decrease in Bcl-2 levels at 100 to 250 nM after 24 hrs by Western blot analysis; type: functional, cell-based
How it was run: (§4)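 HeLa cells exposed to compound for varied times, washed twice in ice-cold PBS, lysed on ice 30 min and spun 15000 x g at 4 °C. 10 μg protein per lane by SDS-PAGE, blotted, blocked in 3% BSA, primary antibodies (Bcl-2, Mcl-1) overnight at 4 °C, peroxidase secondary 60 min, ECL detection; membranes stripped and reprobed for β-actin as loading control.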

HeLa [13] = assay: Cell cycle arrest in human HeLa cells assessed as decrease in Cdk1 Y15 phosphorylated protein level at 250 nM after 24 to 48 hrs by Western blot analysis; type: functional, cell-based; how it was run: as §3
HeLa [14] = assay: Induction of apoptosis in human HeLa cells assessed as decrease in Mcl-1 levels at 100 to 250 nM after 24 hrs by Western blot analysis; type: functional, cell-based; how it was run: as §4
HeLa [15] = assay: Induction of mitochondrial depolarization in human HeLa cells at 100 to 250 nM by JC-1 staining-based flow cytometric analysis; type: functional, cell-based; conditions: TDE = time-dependent effect
How it was run: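 Mitochondrial potential followed in HeLa cells after 6, 12, 24 or 48 h of exposure. Cells stained with the lipophilic cation JC-1 and the fraction with low Δψmt scored by flow cytometry; mean ± SEM of three independent experiments.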

HeLa [16] = assay: Cell cycle arrest in human HeLa cells assessed as increase in cyclin B1 expression after 24 hrs by Western blot analysis; type: functional, cell-based; how it was run: as §3

SMILES	IC50 (CCRF-CEM) [nM]	IC50 (L1210) [nM]	IC50 (HeLa [1]) [nM]	IC50 (FM3A) [nM]	IC50 [2] [nM]	inhibition (Bos taurus) [%]	further results
COC(=O)c1sc(-c2ccc(Cl)cc2)cc1Nc1cc(OC)c(OC)c(OC)c1	870	1100	870	880			
CCOc1ccc(-c2cc(Nc3cc(OC)c(OC)c(OC)c3)c(C(=O)OC)s2)cc1	5400	6300	4400	5700			
CCOC(=O)c1sc(-c2ccc(OC)cc2)cc1Nc1cc(OC)c(OC)c(OC)c1	1100	1200	2300	1200			
COC(=O)c1sc(-c2ccc([N+](=O)[O-])cc2)cc1Nc1cc(OC)c(OC)c(OC)c1	760	990	1000	930			
CCOC(=O)c1sc(-c2ccc(F)cc2)cc1Nc1cc(OC)c(OC)c(OC)c1	990	1100	2100	1000			
COC(=O)c1sc(-c2ccc(OC)cc2)cc1Nc1cc(OC)c(OC)c(OC)c1	230	270	840	250	2000	46	
COC(=O)c1sc(-c2ccc(C)cc2)cc1Nc1cc(OC)c(OC)c(OC)c1	180	150	260	180	1200	70	Activity (HeLa [3]): Active; Activity (HeLa [4]): Active; GI50 (PBL [5]): 20000 nM; Activity (HeLa [6]): Active; GI50 (PBL [7]): 31700 nM; Activity (HeLa [8]): Active
COC(=O)c1sc(-c2cccc(OC)c2)cc1Nc1cc(OC)c(OC)c(OC)c1	690	1100	800	990			
COC(=O)c1sc(-c2ccc(F)cc2)cc1Nc1cc(OC)c(OC)c(OC)c1	530	560	880	720	2200	41	
COC(=O)c1sc(-c2ccc(Cl)c(Cl)c2)cc1Nc1cc(OC)c(OC)c(OC)c1	3300	5700	5000	4600			
COc1ccc(/C=C\c2cc(OC)c(OC)c(OC)c2)cc1O [COMBRETASTATIN A4]	2	3	2				
CCOC(=O)c1sc(-c2ccc(C)cc2)cc1Nc1cc(OC)c(OC)c(OC)c1	760	820	780	820			
COC(=O)c1sc(-c2ccc(C(F)(F)F)cc2)cc1Nc1cc(OC)c(OC)c(OC)c1	810	1200	1300	1100			
COC(=O)c1sc(-c2cc(OC)c(OC)c(OC)c2)cc1Nc1cc(OC)c(OC)c(OC)c1	> 250000	> 250000	162000	> 250000			
COC(=O)c1sc(-c2ccc(OC)c(OC)c2)cc1Nc1cc(OC)c(OC)c(OC)c1	470	480	890	430	2700	30	
CCOC(=O)c1sc(-c2ccccc2)cc1Nc1cc(OC)c(OC)c(OC)c1	930	1100	1400	980			
COC(=O)c1sc(-c2ccccc2)cc1Nc1cc(OC)c(OC)c(OC)c1	200	240	670	210	1300	57	Activity (HeLa [3]): Active; Activity (HeLa [4]): Active; GI50 (PBL [5]): 19000 nM; Activity (HeLa [6]): Active; GI50 (PBL [7]): 45700 nM; Activity (HeLa [8]): Active
CCOC(=O)c1sc(-c2ccc(Cl)cc2)cc1Nc1cc(OC)c(OC)c(OC)c1	4600	6000	9800	5100			
COC(=O)c1sc(-c2cccs2)cc1Nc1cc(OC)c(OC)c(OC)c1	160	130	160	160	1200	62	Activity (HeLa [9]): Active; Activity (HeLa [10]): Active; Activity (HeLa [3]): Active; Activity (HeLa [11]): Active; Activity (HeLa [12]): Active; Activity (HeLa [13]): Active; Activity (HeLa [4]): Active; GI50 (PBL [5]): 29300 nM; Activity (HeLa [14]): Active; Activity (HeLa [15]): Tde; Activity (HeLa [6]): Active; Activity (HeLa [16]): Dose-dependent effect; GI50 (PBL [7]): 85700 nM; Activity (HeLa [8]): Active
